Data set [1] concerns the target Human immunodeficiency virus type 1 reverse transcriptase (Human immunodeficiency virus 1, UniProt Q72547, K103N). As to the kind of experiment: Inhibition of HIV1 reverse transcriptase K103N mutant by RNA-dependent DNA polymerase activity assay.
Data set [2] has as its target Human immunodeficiency virus type 1 reverse transcriptase (Human immunodeficiency virus 1, UniProt Q72547, Y181I). Description: Inhibition of HIV1 reverse transcriptase Y181I mutant by RNA-dependent DNA polymerase activity assay.
For data set [3], the system named is Human immunodeficiency virus 1. As to the kind of experiment: Antiviral activity against HIV1 3B infected in human MT4 cells assessed inhibition of viral-induced cytopathic effect after 5 days. The note with it: Human immunodeficiency virus 1, 3B, MT4, 120 h. It is filed as functional, organism-based. Summed up: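 MT-4 cells infected with HIV-1 IIIB at about 100 times the CCID50 per mL of suspension, then mixed 1:1 with serial compound dilutions and incubated at 37 °C for five days. Viable cell number was then determined.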

In data set [4] the target is Human immunodeficiency virus type 1 reverse transcriptase (Human immunodeficiency virus 1, UniProt Q72547, L100I). Description: Inhibition of HIV1 reverse transcriptase L100I mutant by RNA-dependent DNA polymerase activity assay.
The nature of data set [5]: Selectivity index, ratio of CC50 for human MT4 cells to EC50 for HIV1 3B. It is filed as toxicity, cell-based. The following applies: read-out: Ratio CC50/EC50.
The nature of data set [6]: Cytotoxicity in human MT4 cells assessed as reduction in cell viability. It is filed as cell-based.
Data set [7] has as its target Human immunodeficiency virus type 1 reverse transcriptase (Human immunodeficiency virus 1, UniProt Q72547). As to the kind of experiment: Inhibition of RNA-dependent DNA polymerase activity of HIV1 reverse transcriptase using poly(rA)/pligo(dT) template.

Consider `Cc1cc(C)cc(S(=O)(=O)n2c(=O)[nH]c3ccc(Cl)cc32)c1`, for which the IC50 was 0.4 µM in data set [1], over 40 µM in data set [2] and 0.009 µM in data set [4]. For the same compound, the EC50 in data set [3] amounted to 0.0022 µM. Besides, in data set [5], the selectivity ratio was 17800.

For the compound `Cc1cccc(S(=O)(=O)n2c(=O)[nH]c3ccc(Cl)cc32)c1`, the IC50 in data set [1] was 10 µM; in data set [7] it was 0.021 µM; in data set [2], over 40 µM; in data set [4] it was 0.07 µM. Besides, the CC50 in data set [6] was over 308 µM. For the same compound, in data set [3], the EC50 is 0.0151 µM. Further, the selectivity ratio in data set [5] was over 20500.

With `Cc1ccc(S(=O)(=O)n2c(=O)[nH]c3ccc(Cl)cc32)cc1`, the 50% cytotoxic concentration (CC50) in data set [6] was 134 µM. The same compound showed an IC50 in data set [7] of 0.149 µM. This compound also yielded an EC50 in data set [3] of 0.046 µM. In addition, the selectivity ratio in data set [5] stood at 2900.

For `O=c1[nH]c2ccc(Cl)cc2n1S(=O)(=O)c1cccc(OC(F)(F)F)c1`, in data set [6], the CC50 was over 128 µM. Besides, the IC50 in data set [7] stood at 0.305 µM. A half-maximal response in data set [3] (EC50) required 3.66 µM. Also, the selectivity ratio in data set [5] is over 35.

In the case of `Cc1cc(C)cc(S(=O)(=O)n2c(=O)[nH]c3ccc(Cl)nc32)c1`, the IC50 was determined as 2.8 µM in data set [1], 0.02 µM in data set [7], 27 µM in data set [2] and 0.07 µM in data set [4]. The CC50 in data set [6] is over 272 µM. The same compound returned an EC50 in data set [3] of 0.026 µM. Besides, the selectivity ratio in data set [5] is over 10500.

As to `Cc1ccc(S(=O)(=O)n2c(=O)[nH]c3ccc(Cl)cc32)c(C)c1`, in data set [6], the CC50 stood at 39.3 µM. The compound also displayed an IC50 in data set [7] of 0.63 µM. This compound displayed an EC50 in data set [3] of 0.12 µM. In data set [5], the selectivity ratio amounted to 327.

Consider `Cc1ccc(C)c(S(=O)(=O)n2c(=O)[nH]c3ccc(Cl)cc32)c1`, for which the IC50 in data set [1] was over 40 µM; in data set [7], 0.049 µM; in data set [2], over 40 µM; in data set [4], 0.38 µM. In addition, the CC50 in data set [6] was over 371 µM. The compound also gave an EC50 in data set [3] of 0.0097 µM. For the same compound, in data set [5], the selectivity ratio is over 37100.

As to `Cc1ccc(S(=O)(=O)n2c(=O)[nH]c3ccc(Cl)cc32)cc1C`, the IC50 is 2.61 µM in data set [1], 0.004 µM in data set [7], over 40 µM in data set [2] and 0.03 µM in data set [4]. Also, the CC50 in data set [6] is over 371 µM. For the same compound, in data set [3], the EC50 turned out to be 0.006 µM. Also, in data set [5], the selectivity ratio was over 61900.

Consider `COc1cccc(S(=O)(=O)n2c(=O)[nH]c3ccc(Cl)cc32)c1`, for which the IC50 in data set [1] was 10.9 µM; in data set [7], 0.052 µM; in data set [2], over 40 µM; in data set [4], 0.33 µM. Also, the CC50 in data set [6] is over 369 µM. In data set [3], this compound came in with an EC50 of 0.035 µM. For the same compound, the selectivity ratio in data set [5] was over 10500.

Turning to `Cc1cc(C)c(C)c(S(=O)(=O)n2c(=O)[nH]c3ccc(Cl)cc32)c1C`, the IC50 in data set [1] is over 40 µM; in data set [7], 0.04 µM; in data set [2] it was over 40 µM; in data set [4], 0.18 µM. In addition, the CC50 in data set [6] is at least 343 µM. This compound gave an EC50 in data set [3] of 0.063 µM. In data set [5], the selectivity ratio is over 5410.

As to `O=c1[nH]c2ccc(Cl)cc2n1S(=O)(=O)c1cc(C(F)(F)F)cc(C(F)(F)F)c1`, the CC50 in data set [6] was determined as 32.3 µM. This compound also came in with an IC50 in data set [7] of 0.31 µM. This compound gave an EC50 in data set [3] of 0.31 µM. The selectivity ratio in data set [5] stood at 104.

As for `Cc1ccccc1S(=O)(=O)n1c(=O)[nH]c2ccc(Cl)cc21`, the CC50 in data set [6] was over 387 µM. In data set [7], 0.269 µM corresponded to half-maximal inhibition (IC50). The compound also had an EC50 in data set [3] of 1.92 µM. Besides, the selectivity ratio in data set [5] was over 201.

As to `Cc1c(C)c(C)c(S(=O)(=O)n2c(=O)[nH]c3ccc(Cl)cc32)c(C)c1C`, the IC50 in data set [1] was 6.7 µM; in data set [7], 0.047 µM; in data set [2], over 40 µM; in data set [4], 0.08 µM. In addition, in data set [6], the CC50 turned out to be 236 µM. This compound displayed an EC50 in data set [3] of 0.129 µM. The selectivity ratio in data set [5] was 1830.

For the compound `Cc1cc(C)c(S(=O)(=O)n2c(=O)[nH]c3ccc(Cl)cc32)c(C)c1`, the IC50 in data set [1] was over 40 µM; in data set [7] it was 0.0012 µM; in data set [2], over 40 µM; in data set [4] it was 0.01 µM. The CC50 in data set [6] was over 356 µM. The compound also registered an EC50 in data set [3] of 1 µM. In addition, the selectivity ratio in data set [5] is over 355.

With `O=c1[nH]c2ccc(Cl)cc2n1S(=O)(=O)c1cccc(C(F)(F)F)c1`, the half-maximal cytotoxic concentration (CC50) in data set [6] is over 332 µM. In addition, the IC50 in data set [7] turned out to be 1.72 µM. In data set [3], the EC50 stood at 0.5 µM. The selectivity ratio in data set [5] was over 664.

Regarding `O=C1Nc2ccc(Cl)cc2[C@@](C#CC2CC2)(C(F)(F)F)O1` [EFAVIRENZ], the CC50 in data set [6] was over 6 µM.

`Cc1ccnc2c1NC(=O)c1cccnc1N2C1CC1` [NEVIRAPINE]: in data set [6], the 50% cytotoxic concentration (CC50) is over 15 µM.

As a reminder, the IC50 is the concentration at which inhibition is half-maximal. A lower IC50 goes with greater potency in that assay. The EC50 is the concentration that produces a half-maximal response. Lower therefore signals greater potency. What is called CC50 is the concentration at which the toxic effect on the cells reaches its halfway point.
